Laboratory results reported in PMC3444677 (Chemical research in toxicology, 2012).
Several values for one entry are separate records, joined by “and”; a condition that tells them apart may be missing. Equal entries are not always repeated.

What was measured:
hERG channel [1] = molecular target: T1, hERG channel (Homo sapiens, UniProt Q12809); conditions: for Maximum inhibition of hERG currents: 1.9 μM, mean ± SEM, n = 3; for Rel. Pot., patch clamp: relative potency compared to AZA1
hERG channel [2] = molecular target: T1, hERG channel; conditions: for hERG binding of [3H]dofetilide relative to vehicle controls (reduced to): 10 μM; for Rel. Pot., channel binding: relative potency compared to AZA1
hERG channel [3] = molecular target: T1, hERG channel; conditions: for Thallium flux via hERG relative to vehicle controls (reduced to): 30 μM, mean ± SEM, n = 3; for Rel. Pot., thallium flux: relative potency compared to AZA1
[4] = system: Jurkat T lymphocyte cells; conditions: fold more potent than AZA1; cited from earlier work
WT hERG1 channels = WT hERG1 channels (Homo sapiens, UniProt Q12809); experiment: Two-electrode voltage clamp of WT hERG1 channels in Xenopus oocytes; assay type: cell-based
F656T hERG1 channels = F656T hERG1 channels (Homo sapiens, UniProt Q12809, F656T); experiment: Two-electrode voltage clamp of F656T hERG1 channels in Xenopus oocytes; assay type: cell-based; conditions: 10 μM
Y652A hERG1 channels = Y652A hERG1 channels (Homo sapiens, UniProt Q12809, Y652A); experiment: Two-electrode voltage clamp of Y652A hERG1 channels in Xenopus oocytes; assay type: cell-based; conditions: 10 μM
hEAG1 channels = molecular target: T2, hEAG1 channels (Homo sapiens, UniProt O95259); experiment: Two-electrode voltage clamp of hEAG1 channels in Xenopus oocytes; assay type: cell-based; conditions: 10 μM, n = 4
T2 sequence (O95259 1-962 isoform O95259-2): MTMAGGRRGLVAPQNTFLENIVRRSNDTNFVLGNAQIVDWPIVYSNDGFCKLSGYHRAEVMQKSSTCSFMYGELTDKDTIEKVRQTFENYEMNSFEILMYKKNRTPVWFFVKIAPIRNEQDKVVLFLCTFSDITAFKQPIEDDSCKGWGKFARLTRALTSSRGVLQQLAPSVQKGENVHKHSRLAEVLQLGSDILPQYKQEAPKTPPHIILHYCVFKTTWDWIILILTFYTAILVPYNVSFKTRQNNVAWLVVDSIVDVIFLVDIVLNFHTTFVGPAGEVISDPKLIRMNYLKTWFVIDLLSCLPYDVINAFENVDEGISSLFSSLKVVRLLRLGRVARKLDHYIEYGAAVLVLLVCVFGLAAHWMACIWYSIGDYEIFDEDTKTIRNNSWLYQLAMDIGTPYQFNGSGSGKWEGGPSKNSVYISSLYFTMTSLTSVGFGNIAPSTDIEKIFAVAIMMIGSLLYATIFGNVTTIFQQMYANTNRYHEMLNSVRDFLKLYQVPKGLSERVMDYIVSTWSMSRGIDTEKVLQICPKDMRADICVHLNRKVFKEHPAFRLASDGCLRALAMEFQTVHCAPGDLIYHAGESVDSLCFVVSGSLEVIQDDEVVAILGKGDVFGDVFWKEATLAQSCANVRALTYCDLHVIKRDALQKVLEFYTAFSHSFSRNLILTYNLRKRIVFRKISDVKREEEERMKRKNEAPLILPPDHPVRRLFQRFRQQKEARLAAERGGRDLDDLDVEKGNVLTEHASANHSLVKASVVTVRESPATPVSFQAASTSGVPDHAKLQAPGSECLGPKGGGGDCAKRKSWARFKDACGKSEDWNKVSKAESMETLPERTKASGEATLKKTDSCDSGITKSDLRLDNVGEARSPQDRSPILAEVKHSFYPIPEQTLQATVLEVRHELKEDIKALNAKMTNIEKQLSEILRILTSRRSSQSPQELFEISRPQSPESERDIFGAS
Outline: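 Stage IV–V Xenopus oocytes were injected with ~0.2 ng WT or mutant hEAG1 cRNA, held 2–3 days at 18 °C in Barth's saline, and recorded by two-electrode clamp at 22–24 °C. Holding was −80 mV, with 2-s steps from −70 to +40 mV. G = end-of-pulse current/(Vt − Erev), divided by a Boltzmann-extrapolated control Imax, then Boltzmann-fitted for V0.5 and k.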

[5] = 10 μM, during 37.8 s pulse to 0 mV

22-demethyl-azaspiracid [AZA3]
Maximum inhibition of hERG currents (hERG channel [1]): 79.7 ± 1.6%
Rel. Pot., patch clamp (hERG channel [1]): 1.0
hERG binding of [3H]dofetilide relative to vehicle controls (reduced to) (hERG channel [2]): 29.3 ± 1.6%
Thallium flux via hERG relative to vehicle controls (reduced to) (hERG channel [3]): 16.6 ± 0.50%
Rel. Pot., thallium flux (hERG channel [3]): 0.7
Cytotoxic potency relative to AZA1 [4]: 4.5 fold

C=C(C[C@@]12C[C@@H](C)C[C@H](O1)[C@H]1O[C@]3(C[C@H]1O2)NC[C@H](C)C[C@@H]3C)[C@H]1O[C@@](O)([C@@H](O)[C@@H]2C[C@H]3O[C@@]4(CC[C@]5(CC=C[C@@H](/C=C/CCC(=O)O)O5)O4)[C@H](C)C[C@H]3O2)[C@H](C)C[C@@H]1C [AZA1, azaspiracid]
Slope factor k of G-Vt relationship (WT hERG1 channels; 10 μM, control 8.1 ± 0.3, n = 6): 9.6 ± 0.3
V0.5 of G-Vt relationship (WT hERG1 channels; 10 μM, control -22.0 ± 0.5 mV, n = 6): -20.7 ± 0.5 mV
Amplitude of fast component of onset of block (WT hERG1 channels; [5]): 0.325
Amplitude of slow component of onset of block (WT hERG1 channels; [5]): 0.433
τfast of onset of current block (WT hERG1 channels; [5]): 2.96 s
τslow of onset of current block (WT hERG1 channels; [5]): 12.66 s
Peak outward hERG1 current, % of control (WT hERG1 channels; 10 μM, measured at -10 mV, oocytes, n = 6): 19.0 ± 2.4 % of control
Time constant of onset of hERG1 channel block (τonset) (WT hERG1 channels; 10 μM, repetitive 1-s pulses to 0 mV, oocytes): 1.5 min
Unblocked current, % of control (WT hERG1 channels; 10 μM, single long pulse to 0 mV after 4 min pulse-free incubation, 10 µM): 19% and 19.2%
Inhibition of peak Itail (WT hERG1 channels; 10 μM, tail currents at -70 mV, n = 6): 75 ± 2%
Tail current deactivation time constant, fast component (WT hERG1 channels; at -70 mV in the presence of AZA1 (control 249 ± 8 ms), n = 6): 205 ± 17 ms
Tail current deactivation time constant, slow component (WT hERG1 channels; at -70 mV in the presence of AZA1 (control 1003 ± 57 ms), n = 6): 745 ± 44 ms
Relative amplitude of the slow component of deactivation (WT hERG1 channels; in the presence of AZA1 (control 0.80 ± 0.02)): 0.72 ± 0.02
Slope factor k of G-Vt relationship (F656T hERG1 channels; control 7.8 ± 0.1, n = 5): 7.3 ± 0.1
V0.5 of G-Vt relationship (F656T hERG1 channels; control -31.0 ± 0.2 mV, n = 5): -32.6 ± 0.3 mV
Reduction of peak Itail (F656T hERG1 channels; test potentials greater than -20 mV, n = 5): 7 ± 1%
Sensitivity of channel currents to toxin (F656T hERG1 channels; test potentials negative to -20 mV): insensitive
Shift of V0.5 for activation (Y652A hERG1 channels): -5 mV
Slope factor k of G-Vt relationship (Y652A hERG1 channels; control 6.4 ± 0.3, n = 5): 7.3 ± 0.4
V0.5 of G-Vt relationship (Y652A hERG1 channels; control -20.7 ± 0.6 mV, n = 5): -26.0 ± 0.8 mV
Block of peak Itail (Y652A hERG1 channels; n = 5): 76 ± 3%
V0.5 of G-Vt relationship (hEAG1 channels; control 4.6 ± 0.7 mV): 6.4 ± 0.9 mV
Slope factor k of G-Vt relationship (hEAG1 channels; control 16.3 ± 0.6): 15.7 ± 0.7
Block of hEAG1 current (hEAG1 channels; test potential +40 mV): 15 ± 0.8%
Maximum inhibition of hERG currents (hERG channel [1]): 79.5 ± 1.8%
Rel. Pot., patch clamp (hERG channel [1]): 1.0
hERG binding of [3H]dofetilide relative to vehicle controls (reduced to) (hERG channel [2]): 19.7 ± 1.4%
Rel. Pot., channel binding (hERG channel [2]): 1.0
Thallium flux via hERG relative to vehicle controls (reduced to) (hERG channel [3]): 10.7 ± 0.56%
Rel. Pot., thallium flux (hERG channel [3]): 1.0

C=C(C[C@@]12C[C@@H](C)C[C@@H](O1)[C@H]1O[C@]3(C[C@H]1O2)NC[C@H](C)C[C@@H]3C)[C@H]1O[C@@](O)([C@@H](O)[C@@H]2C[C@H]3O[C@@]4(CC[C@]5(CC(C)=C[C@@H](/C=C/CCC(=O)O)O5)O4)[C@H](C)C[C@H]3O2)[C@H](C)C[C@@H]1C [AZA2, 8-methyl-azaspiracid]
Maximum inhibition of hERG currents (hERG channel [1]): 87.3 ± 0.95%
Rel. Pot., patch clamp (hERG channel [1]): 1.3
hERG binding of [3H]dofetilide relative to vehicle controls (reduced to) (hERG channel [2]): 22.3 ± 1.0%
Rel. Pot., channel binding (hERG channel [2]): 0.8
Thallium flux via hERG relative to vehicle controls (reduced to) (hERG channel [3]): 9.6 ± 0.79%
Rel. Pot., thallium flux (hERG channel [3]): 0.8
Cytotoxic potency relative to AZA1 [4]: 8.3 fold
